Test results taken from ChEMBL document CHEMBL3044971, “Dialkoxybenzene and dialkoxyallylbenzene feeding and oviposition deterrents against the cabbage looper, Trichoplusia ni: potential insect behavior control agents” (J Agric Food Chem, 2010).

Experiments:
Trichoplusia ni [1] = assay: Oviposition deterrent activity against adult female Trichoplusia ni (cabbage looper) moths introduced along with male moths into oviposition cage containing compound pretreated cabbage leaves assessed as eggs laying on the leaf disks at 0.25% after 48 hr; assay type: functional
Summary of the method: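 Choice test: one male and one female moth were caged with a control and a treated cabbage leaf (~100-110 cm²). Each side was sprayed with 0.5 mL MeOH or methanolic test solution at 0.25%. Values are mean ± SE, N = 35-40.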

Trichoplusia ni [2] = assay: Feeding deterrent activity against freshly molted third-instar larval stage of Trichoplusia ni (cabbage looper) in compound pretreated cabbage leaves after 3 to 5 hr by leaf disk choice bioassay; assay type: functional, organism-based
Summary of the method: (§1)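 Leaf-disk choice test on greenhouse cabbage (Stonehead) leaves from 5-6-week plants. Freshly molted third-instar T. ni from a diet-reared colony (>50 generations) were starved 4-5 h. One disk had 10 μL test solution painted on each side, the other carrier solvent only. There were 25 larvae per treatment. Run ended at ~50% control disk eaten (3-5 h). Deterrence = (C−T)/(C+T)×100 from consumed areas.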

Trichoplusia ni [3] = assay: Feeding deterrent activity against freshly molted third-instar larval stage of Trichoplusia ni (cabbage looper) in compound pretreated cabbage leaves at 50 ug/cm2 after 3 to 5 hr by leaf disk choice bioassay; assay type: functional; summary of the method: as §1
Trichoplusia ni [4] = details: in vivo, 24 h

Row | SMILES | Activity (Trichoplusia ni [1]) [%] | DC50 (Trichoplusia ni [2]) [microg/cm2] | Activity (Trichoplusia ni [3]) [%] | mortality (Trichoplusia ni [4]) [%]
1 | C=CCc1ccc(OCCC(C)C)c(OC)c1 [ISOPENTYLEUGENOL] | 9 | 25 | 86 | 28
2 | C=CCc1ccc(OCCC)c(OC)c1 [PROPYLEUGENOL] | 29 | 19 | 84 | 37
3 | CCCCOc1ccccc1OCCC [1-propoxy-2-butoxybenzene] | 37 | 21 | 98 | 19
4 | C=CCc1cc(OCCC)ccc1O | 51 | 57 | 51 | 3.3
5 | CCOc1ccc2c(c1)CC(C)O2 (configuration not stated) | -12 | 16 | 100 | 1
6 | C=CCc1cc(OCC)ccc1OCCC(C)C | 20 | 15 | 83 | 27
7 | C=CCc1cccc(OCC)c1OCC | 31 | 20 | 100 | 27
8 | C=CCOc1ccc(CC=C)cc1OC [ALLYLEUGENOL] | 16 | 15 | 86 | 18
9 | C=CCc1cc(OCCC)ccc1OCCC(C)C | 20 | 15 | 83 | 27
10 | C=CCc1cc(OC)ccc1O | 51 | 57 | 51 | 3.3
11 | C=CCc1cc(OCCC)ccc1OC | 37 | 19 | 68 | 17
12 | C=CCc1cccc(OCCC(C)C)c1OCC | 31 | 20 | 100 | 27
13 | COc1cccc(OCCC(C)C)c1 [1-isopentyloxy-3-methoxybenzene] | 30 | 29 | 89 | 30
14 | C=CCc1cccc(OC)c1O | 7 | 20.6 | 100 | 17
15 | C=CCc1cccc(OCCCC)c1O | 7 | 20.6 | 100 | 17
16 | C=CCc1cccc(OCC)c1O | 7 | 20.6 | 100 | 17
17 | C=CCc1cc(OCC)ccc1OC | 37 | 19 | 68 | 17
18 | CCCOc1cccc(OCCC(C)C)c1 [3-PROPOXY-1-ISOPENTOXYBENZENE] | 9 | 17 | 97 | 10
19 | C=CCc1cc(OCCC)ccc1OCC | 64 | 22 | 66 | 3.3

Row | SMILES | Activity (Trichoplusia ni [1]) [%] | DC50 (Trichoplusia ni [2]) [microg/cm2] | Activity (Trichoplusia ni [3]) [%] | mortality (Trichoplusia ni [4]) [%]
20 | CC(C)CCOc1ccc2c(c1)CC(C)O2 (configuration not stated) | -12 | 16 | 100 | 1
21 | C=CCc1cccc(OCCC(C)C)c1OC | 32 | 15.5 | 100 | 17
22 | C=CCc1ccc(OCCCC)c(OC)c1 [N-BUTYLEUGENOL] | 34 | 12 | 92 | 15
23 | C=CCc1cc(OCCC(C)C)ccc1OCCC(C)C | 20 | 15 | 83 | 27
24 | C=CCc1cc(OCCCC)ccc1OC | 37 | 19 | 68 | 17
25 | C=CCc1cccc(OCCC)c1O | 7 | 20.6 | 100 | 17
26 | CCN(CC)C(=O)c1cccc(C)c1 [DIETHYLTOLUAMIDE] | 23 | 47 | 60 | 7
27 | C=CCc1cc(OCCC)ccc1OCCC | 21 | 33 | 65 | 17
28 | C=CCc1cc(OC)ccc1OCCC | 7 | 9.4 | 92 | 6.4
29 | C=CCc1cccc(OCC)c1OC | 32 | 15.5 | 100 | 17
30 | C=CCc1cc(OCCCC)ccc1OCCC | 21 | 33 | 65 | 17
31 | C=CCc1cccc(OCCCC)c1OCC | 31 | 20 | 100 | 27
32 | C=CCOc1cccc(OCC=C)c1 | 26 | 20 | 97 | 13
33 | C=CCc1cc(OCC)ccc1OCC | 64 | 22 | 66 | 3.3
34 | CCCCOc1ccc2c(c1)CC(C)O2 (configuration not stated) | -12 | 16 | 100 | 1
35 | C=CCc1cc(OC)ccc1OCC | 64 | 22 | 66 | 3.3
36 | C=CCc1cc(OCCC(C)C)ccc1O | 51 | 57 | 51 | 3.3
37 | C=CCOc1ccccc1OCCC [1-allyloxy-2-propoxybenzene] | 12 | 12 | 96 | 10
38 | C=CCc1cc(OCCC(C)C)ccc1OCC | 64 | 22 | 66 | 3.3
